High-throughput results as filed in PubChem BioAssay.
The list is not random: actives were taken first. Their share in the collection is about 1.8%.
M4 PAM: positive allosteric modulators of human muscarinic M4 receptor; actives 0.4% (n = 360,000); CHO-K1 hM4/Gqi5, Fluo-8 calcium fluorescence, ACh EC20; 0% = ACh EC20, 100% = maximal ACh; activation, % at 3 µM;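 active = activation above its plate's cutoff, the mean activation of sample wells plus 3 SD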
CHRM5 PAM: positive allosteric modulators of human muscarinic M5 receptor. P08912. CHO-K1 hM5, Fluo-8 calcium, ACh EC20 PAM; 0% = ACh EC20, 100% = ACh EC100. AID 624038. actives 0.3% (n = 360,000). activation, % at 3 µM;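 active = activation above the run cutoff, the mean activation of all test compounds plus 3 SD, cut at about 18% in these data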
Target sequence (P08912 whole entry, looked up): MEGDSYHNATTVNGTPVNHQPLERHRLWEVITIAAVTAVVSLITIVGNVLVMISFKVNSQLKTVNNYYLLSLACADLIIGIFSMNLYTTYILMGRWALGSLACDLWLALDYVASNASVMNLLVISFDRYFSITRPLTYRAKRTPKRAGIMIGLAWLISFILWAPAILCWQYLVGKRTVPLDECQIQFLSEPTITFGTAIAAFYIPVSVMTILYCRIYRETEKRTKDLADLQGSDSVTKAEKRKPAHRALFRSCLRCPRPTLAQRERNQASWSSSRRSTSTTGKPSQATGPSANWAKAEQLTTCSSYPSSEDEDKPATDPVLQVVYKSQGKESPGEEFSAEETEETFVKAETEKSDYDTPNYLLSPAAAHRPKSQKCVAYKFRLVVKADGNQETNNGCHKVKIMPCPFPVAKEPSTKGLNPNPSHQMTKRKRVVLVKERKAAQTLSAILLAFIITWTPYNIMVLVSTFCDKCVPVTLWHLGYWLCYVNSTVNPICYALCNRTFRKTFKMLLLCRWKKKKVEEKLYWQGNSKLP
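Assay system: CHO-K1 hM5 cells / Incubation: Fluo-8 loading 80 min at 37 °C plus 30 min room temperature / Technique: Fluo-8 calcium dye fluorescence, kinetic read / Repeats: single replicate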
CHRM5 agonist: agonists of human muscarinic M5 receptor (CHRM5). P08912. CHO-K1 hM5 cells, Fluo-8 calcium fluorescence; 0% DMSO wells, 100% maximal acetylcholine response. AID 624037. actives 0.19% (n = 360,000). activation, % at 3 µM;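 active = activation above the run's mean over test compounds plus 3 SD, cut at about 23% in these data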;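 also: signal is peak over basal fluorescence ratio across the kinetic read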
M5 antag: antagonists of human muscarinic M5 receptor (CHRM5); CHO-hM5 cells, Fluo-8 calcium fluorescence, ACh EC80; inhibition, % at 3 µM; AID 624040; actives 0.59% (n = 360,000); P08912;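 active = inhibition above a per-plate cutoff, the mean of that plate's test compounds plus 3 SD, cut at about 27% in these data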;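 also: 0% = acetylcholine EC80 with DMSO and 100% = DMSO without agonist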
M4 ag: CHRM4 agonism in calcium assay; activation, % at 3 µM; AID 624127; CHO-K1 hM4/Gqi5, Fluo-8 calcium fluorescence; vehicle 0%, full acetylcholine response 100%; P08173; actives 0.14% (n = 360,000);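 active = activation above the run mean over all test wells plus 3 SD, cut at about 32% in these data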;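 also: peak over basal fluorescence ratio per well then scaled between controls; 0% = DMSO wells and 100% = acetylcholine at EC100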
CHRM4 antagonist: antagonists of human muscarinic M4 receptor (CHRM4). AID 624125. CHO-hM4 cells, ACh EC80, Fluo-8 calcium fluorescence. P08173. inhibition, % at 3 µM. actives 0.73% (n = 360,000);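 active = inhibition above its plate's cutoff, the mean inhibition of sample wells plus 3 SD, cut at about 27% in these data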;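 also: 0% = acetylcholine EC80 with DMSO and 100% = DMSO without agonist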
* = called active by the depositor.

SMILES	M4 PAM	CHRM5 PAM	CHRM5 agonist	M5 antag	M4 ag	CHRM4 antagonist
Nc1c(C(=O)c2ccc(Cl)cc2)sc2nsc(SCCN3CCOCC3)c12	-2.6	-7.1	9.1	6.1	3.7	0.9
CC(C)CN(C(=O)CN(C)S(=O)(=O)c1ccc(Cl)cc1)C1CCS(=O)(=O)C1 (stereo not given)	0.5	-4.6	-3.4	17.7	1.1	8.6
CC(C)=CCC[C@H](C)C[C@@H]1Cc2[nH][nH]c(=O)c2[C@H](c2ccc(F)cc2)O1	2.3	-2.1	3.4	-1.9	-0.1	-7.8
Cc1ccc(NS(=O)(=O)c2ccc(C3CCCCC3)cc2)cc1	-17.8	-17.5	4.6	27.4*	12.3	48.9*
O=C(Nc1ccccc1)Nc1ccc(-n2ccc(C(F)(F)F)n2)cc1	-61.8	-36.0	5.9	50.6*	24.9	44.9*
COc1cccc(NC(=O)c2nc3nc(C)cc(C(F)F)n3n2)c1	8.2	-4.8	0.4	3.2	0.5	-20.6
CC(=O)N1CCOc2ccc(S(=O)(=O)NCC3CCC(C(=O)NCCC(C)C)CC3)cc21 (stereo not given)	15.5*	4.4	-5.1	-3.1	2.5	2.7
Cc1ccc(-c2csc(Nc3ccccn3)n2)cc1	13.6*	14.1	9.9	-3.8	-1.3	-14.2
Cc1ccccc1C(=O)Nc1nnc([C@@H]2C[C@H](O)[C@@H](CO)O2)s1	10.8	-0.9	-1.0	-2.8	0.5	-15.9
CCOC(=O)CCc1c(C)c2ccc(OC3CCCCC3=O)cc2oc1=O (stereo not given)	-8.0	-6.5	-0.8	13.1	2.2	34.5*
Cc1nn(CC(=O)NCCN2CCCCC2C)c(=O)c2cc(-c3ccccc3)nn12 (stereo not given)	-5.4	31.6*	-6.0	17.8	1.5	-2.1
CC(=O)N(C1CC(C)C(C#N)(C#N)C1(C#N)C#N)N(C)C (stereo not given)	0.9	2.5	-3.3	5.9	-0.3	9.6
CC(C)(C)N(Cc1ccccc1)C(=O)c1ccc2c(c1)OCCO2	-17.4	-17.4	-8.3	8.3	2.5	29.1*
CCCCNc1c(-c2ccc(-c3cccc(Cl)c3)cc2)nc2ccccn12	-14.7	-18.1	-1.9	15.5	4.8	9.0
Cc1ccccc1NCC(=O)N/N=C/c1c[nH]c2ccccc12	-5.2	-5.4	-2.2	2.0	6.0	-2.4
N=c1c(C(=O)NCC2CCCO2)cc2c(=O)n3ccccc3nc2n1Cc1ccccc1Cl (stereo not given)	2.8	2.9	-0.9	-0.5	1.1	3.8
CCN(CC)S(=O)(=O)c1ccc(Cl)c(C(=O)Nc2ccc(Cl)cc2[N+](=O)[O-])c1	-22.0	-16.0	2.5	30.0*	10.2	24.8
Cc1ccc2nc(CCCc3nc4ccc(C)cc4[nH]3)[nH]c2c1	-3.4	-1.4	-8.3	8.4	-1.3	-6.3
CC1(Oc2ccccc2)CCN(Cc2csc3ccccc23)C1 (stereo not given)	-7.9	-4.8	-1.9	11.2	-0.1	25.4
CC(=O)Nc1ccc(S(=O)(=O)N2CCSc3ccccc32)cc1	3.5	-2.3	-3.6	-1.9	5.8	-19.3
COc1ccc(CCNc2ncnc3sccc23)cc1OC	-23.9	-29.6	6.0	47.9*	21.3	40.3*
CC1CCCC(NC(=O)COC(=O)c2ccc(Br)o2)C1C (stereo not given)	22.3*	3.6	-1.3	14.9	1.6	-3.1
CCOc1cc(-c2noc(CCC(=O)NCC3CCCO3)n2)ccc1OC (stereo not given)	0.7	-4.2	-2.9	-2.4	0.9	0.3
COC(=O)C1(C)CCCC2(C)C3CCC(C(C)C)C(CO)C3C(CO)CC12 (stereo not given)	-11.8	-22.9	7.0	23.6	21.7	29.0*
CCOc1ccccc1N(CC(=O)NCC1CCCO1)C(=O)CCC(=O)Nc1ccccn1 (stereo not given)	11.7	1.2	-1.8	41.7*	0.8	-1.3
SMILES	M4 PAM	CHRM5 PAM	CHRM5 agonist	M5 antag	M4 ag	CHRM4 antagonist
Cc1ccc(Nc2nc(-c3sc(N)nc3C)cs2)cc1	-8.3	20.0*	6.6	-14.7	-0.6	2.7
S=c1[nH]nc(-c2ccncc2)n1/N=C/C=C/c1ccccc1	11.2	2.5	18.7	1.4	0.1	-8.2
C=CCNC(=O)Cn1c(=O)c2c(ncn2CCC(C)C)n(Cc2ccccc2)c1=O	0.7	-2.0	-1.1	19.7	2.8	1.5
Cc1cc(C)n(-c2ccc([N+](=O)[O-])cc2)n1	1.0	1.8	-8.4	-10.5	0.1	-25.1
Cc1cccc(OC(=O)C2C(c3ccccc3)C(C(=O)O)C2c2ccccc2)c1 (stereo not given)	31.1*	-5.0	1.8	-1.8	2.3	21.4
COc1ccc(N2C(=O)C(Cl)=C(Nc3ccc(OC)cc3OC)C2=O)cc1	4.4	19.2*	3.5	-1.4	0.4	-3.8
COc1cc(C2C=C(C34CC5CC(CC(C5)C3)C4)NC(=S)N2)cc(OC)c1OC (stereo not given)	-11.7	-13.7	-7.4	6.7	-1.5	19.0
Cc1ccc(NC(=O)CCNC(=O)c2ccco2)cc1	18.5	13.1	-1.0	0.8	0.5	3.3
COc1ccc(NC(=S)N(CCCN2CCCCC2)Cc2cccs2)cc1	-38.0	-18.5	-6.9	11.8	3.4	39.8*
CC(C)(C)c1ccc(CC(=O)N2CCC2(C)C(=O)Nc2cccc3cccnc23)cc1 (stereo not given)	-1.9	-6.9	0.9	-0.2	5.3	-12.3
Fc1ccc(C2=CC(c3ccco3)n3ncnc3N2)cc1 (stereo not given)	-0.6	-7.7	1.7	6.6	2.4	2.1
CC(C)CCNC(=O)NC(=O)COc1ncnc2sccc12	15.0	12.6	6.8	-16.3	0.1	-1.5
CN1CCN(C2=CC3=CC(=C(C#N)C#N)CCC3CC2)CC1 (stereo not given)	-31.4	-37.1	491.5*	72.4*	538.0*	71.4*
O=C(CNC(=O)Cc1ccccc1)N=Nc1c(O)n(Cc2ccc3c(c2)OCO3)c2ccccc12	21.2*	11.0	-4.3	-4.5	0.7	-17.8
O=C(Oc1coc(CSc2ncccn2)cc1=O)c1ccc(Br)o1	11.9	-3.5	-2.3	10.6	1.0	-3.4
Oc1ccc(Nc2nc3ccccc3nc2Nc2ccc(O)cc2)cc1	-12.1	-7.5	3.9	4.7	3.7	27.3*
Cc1cc(C)nc(NS(=O)(=O)c2ccc(NC(=O)c3ccc(O)cc3O)cc2)n1	11.8	11.1	-3.4	0.8	0.9	-7.7
c1ccc2c(c1)OCC(CNc1ncnc3sccc13)O2 (stereo not given)	-19.6	-17.1	6.2	35.3*	15.6	25.3
